Measurements published in ChEMBL document CHEMBL3046104, “Antifeedant diterpenoids against Tribolium castaneum from the stems and twigs of Ceriops tagal (Rhizophoraceae)” (Molecules, 2011).

Assays:
[1] = test system: Tribolium castaneum; test: Antifeedant activity against Tribolium castaneum (red flour beetle) assessed as reduction of food consumption after 3 days by flour disk bioassay relative to control; type: functional, organism-based
Outline: (§1)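 Adult T. castaneum from a lab colony kept in the dark at 28–30 °C, 70%–80% RH, starved 24 h. Treated flour disks (36–39 mg) air-dried overnight, then equilibrated 48 h at 28–30 °C. Twenty unsexed, group-weighed adults per vial for 3 days; uneaten disk weighed against controls. Insect-free treated vials corrected for solvent evaporation. Six replicates; 10–1000 ppm; EC50 by linear regression.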

[2] = test system: Tribolium castaneum; test: Antifeedant activity against Tribolium castaneum (red flour beetle) assessed as reduction of food consumption at 1000 ppm after 3 days by flour disk bioassay relative to control; type: functional; outline: as §1
[3] = test system: Tribolium castaneum; test: Antifeedant activity against Tribolium castaneum (red flour beetle) assessed as reduction of food consumption at 300 ppm after 3 days by flour disk bioassay relative to control; type: functional; outline: as §1
[4] = test system: Tribolium castaneum; test: Antifeedant activity against Tribolium castaneum (red flour beetle) assessed as reduction of food consumption at 100 ppm after 3 days by flour disk bioassay relative to control; type: functional; outline: as §1
[5] = test system: Tribolium castaneum; test: Antifeedant activity against Tribolium castaneum (red flour beetle) assessed as reduction of food consumption at 30 ppm after 3 days by flour disk bioassay relative to control; type: functional; outline: as §1
[6] = test system: Tribolium castaneum; test: Antifeedant activity against Tribolium castaneum (red flour beetle) assessed as reduction of food consumption at 10 ppm after 3 days by flour disk bioassay relative to control; type: functional; outline: as §1

EC50 [1]	SMILES	level, % of control [2]	level, % of control [3]	level, % of control [4]	level, % of control [5]	level, % of control [6]
375.3 ppm	C=C[C@@]1(C)CC[C@@]2(C)[C@@H](CC[C@@]3(C)[C@@H]2C=C(O)C(=O)[C@@]32CO2)C1 [TAGALSIN A]	40.05%	53.15%	73.43%	88.28%	97.56%
277.6 ppm	C=C[C@@]1(C)CC[C@@]2(C)[C@@H](CC[C@@]3(C)[C@@H]2C=C(O)C(=O)[C@]32CO2)C1 [TAGALSIN B]	38.85%	47.65%	65.32%	84.17%	95.23%
285.4 ppm	C=C[C@@]1(C)CC[C@@]2(C)[C@@H](CC[C@](C)(C(C)=O)[C@@H]2CC(=O)O)C1 [TAGALSIN H]	35.41%	49.12%	63.26%	73.72%	92.86%

SMILES	EC50 [1]	level, % of control [2]	level, % of control [3]	level, % of control [4]	level, % of control [5]	level, % of control [6]
CC(=O)O[C@@H]1C[C@H](O)[C@@]23CO[C@@H](O)[C@]1(C)[C@@H]2C[C@@H](O)[C@]1(C)[C@@H]3C(=O)[C@H](OC(C)=O)[C@@]2(C)[C@H](c3ccoc3)C[C@H]3O[C@]321 [TOOSENDANIN]	66 ppm					
